# Assay results pooled from the literature.
# Each line is one published result; the experiments were not run side by side.
# MAL12: Alpha-glucosidase MAL12 (MAL12, Saccharomyces cerevisiae S288c, UniProt P53341)
SMILES,target,assay,setting,IC50
Cc1ccccc1NC(=O)Cn1cc(CSc2nc3ccccc3cc2/C=N/NC(N)=S)nn1,MAL12,"enzyme activity, inhibitor",,354 µM
COc1cc(C(c2c(O)c3ccccc3oc2=O)c2c(O)c3ccccc3oc2=O)ccc1OCc1cn(CC(=O)Nc2ccccc2F)nn1,MAL12,"enzyme activity, inhibitor, absorbance",,61.4 µM
NC(=S)N/N=C/c1cc2ccccc2nc1SCc1cn(CC(=O)Nc2ccc(O)cc2)nn1,MAL12,"enzyme activity, inhibitor",,311 µM
COc1cc(C(c2c(O)c3ccccc3oc2=O)c2c(O)c3ccccc3oc2=O)ccc1OCc1cn(CC(=O)Nc2ccccc2C)nn1,MAL12,"enzyme activity, inhibitor, absorbance",,50.2 µM
CCOC(=O)[C@H]1O[C@@H]1C(=O)N[C@@H](CC(C)C)C(=O)NCCC(C)C,"Cathepsin S (CTSS, Homo sapiens, UniProt P25774)","enzyme activity, inhibitor, fluorescence",,19.1 µM
Cc1ccc2[nH]c(=O)c(CNC3CCCCC3)cc2c1,"Alpha-1A adrenergic receptor (ADRA1A, Homo sapiens, UniProt P35348, I178V/M292L)","calcium signal, antagonist",,1.62 µM
Cn1c(=O)c2c(ncn2C)n(C)c1=O,"Solute carrier family 22 member 6 (SLC22A6, Homo sapiens, UniProt Q4U2R8)","transporter uptake, inhibitor, radiometric",oocytes,155 µM
COc1cc(C(c2c(O)c3ccccc3oc2=O)c2c(O)c3ccccc3oc2=O)ccc1OCc1cn(CC(=O)Nc2ccc([N+](=O)[O-])cc2)nn1,MAL12,"enzyme activity, inhibitor, absorbance",,12.2 µM
C[C@@H]1O[C@@H](O[C@H]2[C@H](O)[C@@H](O)[C@H](OC[C@H]3O[C@@H](OC(=O)[C@]45CCC(C)(C)C[C@H]4C4=CC[C@@H]6[C@@]7(C)CC[C@H](O[C@@H]8OC[C@H](O)[C@H](O)[C@H]8O)[C@@](C)(CO)[C@@H]7CC[C@@]6(C)[C@]4(C)CC5)[C@H](O)[C@@H](O)[C@@H]3O)O[C@@H]2CO)[C@H](O)[C@H](O)[C@H]1O,MAL12,"enzyme activity, inhibitor",,1.65 µM
Cc1ccc(NC(=O)Cn2cc(CSc3nc4ccccc4cc3/C=N/NC(N)=S)nn2)cc1,MAL12,"enzyme activity, inhibitor",,490 µM
CC(=O)OC[C@H]1O[C@@H](OC[C@H]2O[C@@H](OC(=O)[C@]34CCC(C)(C)C[C@H]3C3=CC[C@@H]5[C@@]6(C)CC[C@H](O[C@@H]7OC[C@H](O)[C@H](O)[C@H]7O[C@@H]7O[C@H](CO)[C@@H](O)[C@H](O)[C@H]7O)C(C)(C)[C@@H]6CC[C@@]5(C)[C@]3(C)CC4)[C@H](O)[C@@H](O)[C@@H]2O)[C@H](O)[C@@H](O)[C@@H]1O[C@@H]1O[C@@H](C)[C@H](O)[C@@H](O)[C@H]1O,MAL12,"enzyme activity, inhibitor",,0.75 µM
COc1cc(C(c2c(O)c3ccccc3oc2=O)c2c(O)c3ccccc3oc2=O)ccc1OCc1cn(CC(=O)Nc2cccc(Cl)c2)nn1,MAL12,"enzyme activity, inhibitor, absorbance",,85.4 µM
Cc1cccc(NC(=O)Cn2cc(CSc3nc4ccccc4cc3/C=N/NC(N)=S)nn2)c1,MAL12,"enzyme activity, inhibitor",,247 µM
Cc1ccc2oc(=O)cc(NCCO)c2c1,"Alpha-1A adrenergic receptor (ADRA1A, Homo sapiens, UniProt P35348, I178V)","calcium signal, antagonist",,331 µM
C[C@@H]1O[C@@H](O[C@H]2[C@H](O)[C@@H](O)[C@H](OC[C@H]3O[C@@H](OC(=O)[C@]45CCC(C)(C)C[C@H]4C4=CC[C@@H]6[C@@]7(C)CC[C@H](O[C@@H]8OC[C@H](O)[C@H](O)[C@H]8O)C(C)(C)[C@@H]7CC[C@@]6(C)[C@]4(C)CC5)[C@H](O)[C@@H](O)[C@@H]3O)O[C@@H]2CO)[C@H](O)[C@H](O)[C@H]1O,MAL12,"enzyme activity, inhibitor",,0.89 µM
NC(=S)N/N=C/c1cc2ccccc2nc1SCc1cn(CC(=O)Nc2ccccc2)nn1,MAL12,"enzyme activity, inhibitor",,379 µM
C[C@@H]1O[C@@H](O[C@H]2[C@H](O[C@H]3CC[C@]4(C)[C@H]5CC=C6[C@@H]7CC(C)(C)CC[C@]7(C(=O)O[C@@H]7O[C@H](CO[C@@H]8O[C@H](CO)[C@@H](O[C@@H]9O[C@@H](C)[C@H](O)[C@@H](O)[C@H]9O)[C@H](O)[C@H]8O)[C@@H](O)[C@H](O)[C@H]7O)CC[C@@]6(C)[C@]5(C)CC[C@H]4C3(C)C)OC[C@H](O)[C@@H]2O)[C@H](O)[C@H](O)[C@H]1O,MAL12,"enzyme activity, inhibitor",,0.47 µM
COc1cc(C(c2c(O)c3ccccc3oc2=O)c2c(O)c3ccccc3oc2=O)ccc1OCc1cn(CC(=O)Nc2cccc([N+](=O)[O-])c2)nn1,MAL12,"enzyme activity, inhibitor, absorbance",,16.3 µM
CC1(C)CC[C@]2(C(=O)O)CC[C@]3(C)C(=CC[C@@H]4[C@@]5(C)CC[C@H](O[C@@H]6O[C@H](C(=O)O)[C@@H](O)[C@H](O)[C@H]6O)C(C)(C)[C@@H]5CC[C@]43C)[C@@H]2C1,MAL12,"enzyme activity, inhibitor",,0.69 µM
COc1ccc(NC(=O)Cn2cc(CSc3nc4ccccc4cc3/C=N/NC(N)=S)nn2)cc1,MAL12,"enzyme activity, inhibitor",,192 µM
